This note sets out measurements from ChEMBL document CHEMBL3792386, “Design, Synthesis, and Biological Evaluation of Novel Selenium (Se-NSAID) Molecules as Anticancer Agents” (J Med Chem, 2016).

Assay [1] in a line: Antiproliferative activity against human SKOV3 cells assessed as reduction in cell viability after 48 hrs by MTT assay. Type of assay: functional, cell-based. The following applies: SK-OV-3, 48 h. In outline: (§1)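 3000 cells/well incubated in triplicate with serial concentrations of compound for 24, 48 or 72 h at 37 °C. MTT (5.0 mg/mL solution) added 3 h before the end. Formazan dissolved in DMSO, absorbance read at 570 and 630 nm. Viability normalised to vehicle control. IC50 from non-linear regression (variable slope), mean ± SD of triplicates.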

Assay [2] concerns HCT-116. Nature of the assay: Induction of ROS generation in human HCT116 cells at 5 uM after 6 hrs by flow cytometry (reference value: 6%). Type of assay: functional.
Assay [3] deals with HCT-116. Description: Induction of apoptosis in human HCT116 cells assessed as live cells at 5 uM after 24 hrs by annexin V/7-ADD staining-based flow cytometry (reference value: 90.05%). Type of assay: functional. A general note: In flow cytometry, cells or beads pass a laser one at a time.
In the next assay the test system is HepG2. Nature of the assay: Antiproliferative activity against human HepG2 cells assessed as reduction in cell viability after 48 hrs by MTT assay. Type of assay: functional, cell-based. The following applies: HepG2, 48 h. The method, boiled down:
as §1
In general terms: Formazan colour is commonly taken as a measure of viable cells.

The test system of assay [4] is HCT-116. Description: Induction of apoptosis in human HCT116 cells assessed as dead cells at 2.5 uM after 24 hrs by annexin V/7-ADD staining-based flow cytometry (reference value: 3.10%). It counts as functional.
Assay [5] deals with HCT-116. Description: Induction of apoptosis in human HCT116 cells assessed as late apoptotic cells at 2.5 uM after 24 hrs by 7-ADD and caspase 3/7 activity-based flow cytometry (reference value: 1.70%). It counts as functional.
Another assay deals with UACC-903. Nature of the assay: Antiproliferative activity against human UACC-903 cells assessed as reduction in cell viability after 72 hrs by MTT assay. Type of assay: functional, cell-based. The following applies: UACC-903, 72 h. The method, boiled down:
as §1

The test system of assay [6] is HCT-116. Description: Induction of apoptosis in human HCT116 cells assessed as live cells at 5 uM after 24 hrs by 7-ADD and caspase 3/7 activity-based flow cytometry (reference value: 92.60%). It counts as functional.
Assay [7] concerns HCT-116. Nature of the assay: Induction of apoptosis in human HCT116 cells assessed as dead cells at 5 uM after 24 hrs by annexin V/7-ADD staining-based flow cytometry (reference value: 3.10%). Type of assay: functional.

By IC50 is commonly meant the point on the concentration scale where inhibition reaches its midpoint. As for `CC(=O)Oc1ccccc1C(=O)NCC[Se]C#N`, the values for the IC50 (in assay [1]; in the assay on HepG2; in the assay on UACC-903) were 5.3 µM, 5 µM and 2.9 µM, respectively. Moreover, the Activity in the assay with HCT-116 [2] came to 13.12%; in the assay on HCT-116 [3] it was 31.2%; with HCT-116 [4] it was 1.25%; in the assay with HCT-116 [5], 9.05%; in the assay with HCT-116 [6], 20.55%; in the assay with HCT-116 [7] it was 1.3%.
